Test results taken from ChEMBL document CHEMBL3875227, “Electrophilic Helical Peptides That Bond Covalently, Irreversibly, and Selectively in a Protein-Protein Interaction Site” (ACS Med Chem Lett, 2017).
Calls of active or inactive are those of the source. The calls are words filed in the database; no cut-off is given here.

Key:
[1] = Metabolic stability in human serum at 25 uM measured up to 6 hrs; type: ADME
Bcl-2-related protein A1 = target: T1, Bcl-2-related protein A1 (Homo sapiens, UniProt Q16548); experiment: Inhibition of FITC-betaA-DIIRNIARHLAQVGDSMRSI-NH2 binding to recombinant human Bcl2A1 (1 to 152 residues) BH3 binding site expressed in Escherichia coli measured after 2 hrs by fluorescence polarization assay; conditions: for Ki: read-out: Ki(app)
T1 sequence (Q16548 whole entry): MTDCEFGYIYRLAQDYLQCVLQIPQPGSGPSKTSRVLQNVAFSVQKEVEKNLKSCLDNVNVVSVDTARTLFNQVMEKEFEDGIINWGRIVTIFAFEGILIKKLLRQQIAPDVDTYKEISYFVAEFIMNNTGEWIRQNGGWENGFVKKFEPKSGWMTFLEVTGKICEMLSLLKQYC
Procedure, shortened: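 Competitive fluorescence polarization: Bcl2A1 (15 nM) with FITC-Bid tracer (5 nM), protein/tracer 3:1 to keep fluorescence measurable, exposed to increasing peptide concentrations for 2 h. IC50 read from inhibition curves; apparent Ki derived from it.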

[2] = target: T2, Bcl-2-related protein A1 (Homo sapiens) (UniProt Q16548); experiment: Reversible inhibition of FITC-betaA-DIIRNIARHLAQVGDSMRSI-NH2 binding to recombinant human Bcl2A1 (1 to 152 residues) BH3 binding site expressed in Escherichia coli preincubated for 1 hr with 2 fold diluted Bcl2A1 prior to FITC-betaA-DIIRNIARHLAQVGDSMRSI-NH2 addition measured every minute over 3.5 hrs by fluorescence polarization assay
T2 sequence (whole entry): T1 sequence (Q16548 whole entry)
Procedure, shortened: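 Bcl2A1 2-fold serially diluted (250 to 0.25 nM), preincubated 1 h with peptide at several protein/peptide ratios. FITC-Bid (5 nM) then added and fluorescence polarization recorded as titration binding curves. Buffer in place of peptide as control.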

[3] = target: T2, Bcl-2-related protein A1 (Homo sapiens); experiment: Binding affinity to Bcl2A1 in human U937 cells assessed as Bcl2A1 modification at 5 to 50 uM measured after overnight incubation by Western blot analysis; type: cell-based; conditions: U-937
Procedure, shortened: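 Live U937 cells incubated with peptide for 24 h at 37 °C, then lysed. Covalent Bcl2A1 modification detected by Western blot.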

[4] = target: T2, Bcl-2-related protein A1 (Homo sapiens); experiment: Binding affinity to Bcl2A1 (unknown origin) overexpressed in human HeLa cells at 50 uM measured after 24 hrs by Western blot analysis; type: cell-based
[5] = target: T2, Bcl-2-related protein A1 (Homo sapiens); experiment: Binding affinity to recombinant human C-terminal His6-tagged Bcl2A1 (1 to 152 residues) expressed in Escherichia coli assessed as adduct formation at 25 uM measured after 5 hrs by LC-MS analysis
Procedure, shortened: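 Bcl2A1 (5 μM) reacted with electrophilic peptide (25 μM) at pH 7.2 for 5 h. Protein adducts analysed by mass spectrometry.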

[6] = Drug uptake in mitochondria of human U937 cells at 1 uM measured after 4 hrs using FITC-labeled compound by Hoechst and MitoTracker Deep Red dye-based confocal live cell microscopy; type: ADME; conditions: u-937, 4 h
Procedure, shortened: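 Live U937 lymphoma cells given FITC-labelled peptide (1 μM) for 4 h. Nuclei stained with Hoechst and mitochondria with MitoTracker; colocalization imaged by confocal microscopy.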

[7] = Cellular uptake in human U937 cells at 10 uM measured after 4 hrs by flow cytometry; type: ADME, cell-based; conditions: u-937, 4 h
[8] = Stability of the compound in DTT buffer at 50 uM and pH 7.2 measured after 1 to 17 hrs by mass spectra analysis; type: physicochemical; conditions: pH 7.2, 50 µM
Procedure, shortened: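 Peptide held in 1 mM dithiothreitol over several hours to follow its integrity.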

[9] = target: T2, Bcl-2-related protein A1 (Homo sapiens); conditions: 500 nM
[10] = target: T2, Bcl-2-related protein A1 (Homo sapiens); conditions: 500 nM; remark: listed apart in the source

Compound	Stability [1]	IC50 (Bcl-2-related protein A1) [nM]	Ki (Bcl-2-related protein A1) [nM]	Activity [3]	Activity [5]	other results
CC[C@H](C)[C@H](NC(C)=O)C(=O)N[C@@H](Cc1c[nH]c2ccccc12)C(=O)N[C@H](C(=O)N[C@@H](C)C(=O)N[C@@H](CCC(N)=O)C(=O)N[C@@H](CCC(=O)O)C(=O)N[C@@H](CC(C)C)C(=O)N[C@@H](CCCNC(=N)N)C(=O)N[C@@]1(C)CCCC=CCCC[C@@](C)(C(=O)N[C@@H](Cc2ccccc2)C(=O)N[C@@H](CC(N)=O)C(=O)N[C@@H](C)C(=O)N[C@@H](Cc2ccc(O)cc2)C(=O)N[C@@H](Cc2ccc(O)cc2)C(=O)N[C@@H](C)C(=O)N[C@@H](CCCNC(=N)N)C(=O)N[C@@H](CCCNC(=N)N)C(N)=O)NC(=O)[C@H](CC(=O)O)NC(=O)CNC(=O)[C@H]([C@@H](C)CC)NC1=O)[C@@H](C)CC	Stable	110	32	Active	–	inhibition [2]: Active; Activity [4]: Active
C#CC(=O)NC[C@H](NC(=O)[C@@H](NC(C)=O)[C@@H](C)CC)C(=O)N[C@H](C(=O)N[C@@H](C)C(=O)N[C@@H](CCC(N)=O)C(=O)N[C@@H](CCC(=O)O)C(=O)N[C@@H](CC(C)C)C(=O)N[C@@H](CCCNC(=N)N)C(=O)N[C@@]1(C)CCCC=CCCC[C@@](C)(C(=O)N[C@@H](Cc2ccccc2)C(=O)N[C@@H](CC(N)=O)C(=O)N[C@@H](C)C(=O)N[C@@H](Cc2ccc(O)cc2)C(=O)N[C@@H](Cc2ccc(O)cc2)C(=O)N[C@@H](C)C(=O)N[C@@H](CCCNC(=N)N)C(=O)N[C@@H](CCCNC(=N)N)C(N)=O)NC(=O)[C@H](CC(=O)O)NC(=O)CNC(=O)[C@H]([C@@H](C)CC)NC1=O)[C@@H](C)CC	–	–	–	–	Active	–
C=CC(=O)NC[C@H](NC(=O)[C@@H](NC(=O)CCCCCNC(=O)c1cc(N=C=S)ccc1-c1c2ccc(=O)cc-2oc2cc(O)ccc12)[C@@H](C)CC)C(=O)N[C@H](C(=O)N[C@@H](C)C(=O)N[C@@H](CCC(N)=O)C(=O)N[C@@H](CCC(=O)O)C(=O)N[C@@H](CC(C)C)C(=O)N[C@@H](CCCNC(=N)N)C(=O)N[C@@]1(C)CCCC=CCCC[C@@](C)(C(=O)N[C@@H](Cc2ccccc2)C(=O)N[C@@H](CC(N)=O)C(=O)N[C@@H](C)C(=O)N[C@@H](Cc2ccc(O)cc2)C(=O)N[C@@H](Cc2ccc(O)cc2)C(=O)N[C@@H](C)C(=O)N[C@@H](CCCNC(=N)N)C(=O)N[C@@H](CCCNC(=N)N)C(N)=O)NC(=O)[C@H](CC(=O)O)NC(=O)CNC(=O)[C@H]([C@@H](C)CC)NC1=O)[C@@H](C)CC	–	–	–	–	–	Drug uptake [6]: Active; Drug uptake [7]: Active
C=CC(=O)NC[C@H](NC(=O)[C@@H](NC(C)=O)[C@@H](C)CC)C(=O)N[C@H](C(=O)N[C@@H](C)C(=O)N[C@@H](CCC(N)=O)C(=O)N[C@@H](CCC(=O)O)C(=O)N[C@@H](CC(C)C)C(=O)N[C@@H](CCCNC(=N)N)C(=O)N[C@@]1(C)CCCC=CCCC[C@@](C)(C(=O)N[C@@H](Cc2ccccc2)C(=O)N[C@@H](CC(N)=O)C(=O)N[C@@H](C)C(=O)N[C@@H](Cc2ccc(O)cc2)C(=O)N[C@@H](Cc2ccc(O)cc2)C(=O)N[C@@H](C)C(=O)N[C@@H](CCCNC(=N)N)C(=O)N[C@@H](CCCNC(=N)N)C(N)=O)NC(=O)[C@H](CC(=O)O)NC(=O)CNC(=O)[C@H]([C@@H](C)CC)NC1=O)[C@@H](C)CC	Stable	8.5	< 0.1	Active	–	Stability [8]: Stable; T1/2 [9]: 28 min; inhibition [10]: Active
CC[C@H](C)[C@H](NC(C)=O)C(=O)N[C@@H](CNC(=O)CCl)C(=O)N[C@H](C(=O)N[C@@H](C)C(=O)N[C@@H](CCC(N)=O)C(=O)N[C@@H](CCC(=O)O)C(=O)N[C@@H](CC(C)C)C(=O)N[C@@H](CCCNC(=N)N)C(=O)N[C@@]1(C)CCCC=CCCC[C@@](C)(C(=O)N[C@@H](Cc2ccccc2)C(=O)N[C@@H](CC(N)=O)C(=O)N[C@@H](C)C(=O)N[C@@H](Cc2ccc(O)cc2)C(=O)N[C@@H](Cc2ccc(O)cc2)C(=O)N[C@@H](C)C(=O)N[C@@H](CCCNC(=N)N)C(=O)N[C@@H](CCCNC(=N)N)C(N)=O)NC(=O)[C@H](CC(=O)O)NC(=O)CNC(=O)[C@H]([C@@H](C)CC)NC1=O)[C@@H](C)CC	–	–	–	–	Active	–
